Like-named read-outs stand apart in the source and are kept apart here.
Legend:
[1] = format: in vivo, human; details: for tmax, total methylprednisolone: median (minimum‐maximum)
How it was run: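 Oral methylprednisolone tablets were given to healthy in-clinic volunteers, with serial whole-blood sampling over 24 h after dosing on study days 1 and 4. Plasma total methylprednisolone was quantified by validated LC–MS/MS. The PK population comprised subjects with at least 4 consecutive quantifiable concentrations. Parameters were summarized descriptively.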

[2] = Plasma pharmacokinetics of free methylprednisolone after oral methylprednisolone; format: in vivo, human; details: oral 32 mg daily; for tmax, free methylprednisolone: median (minimum‐maximum)
[3] = system: steroidogenic concentration (CSG = 5 × ConcMPD + ConcCortisol); assay: Steroidogenic exposure; format: in vivo, human; details: oral methylprednisolone 32 mg daily
How it was run: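 After oral methylprednisolone on days 1 and 4, plasma total and free methylprednisolone were measured over 24 h by LC–MS/MS, alongside serum total and plasma free cortisol. Steroidogenic concentration was CSG = 5 × methylprednisolone concentration + cortisol concentration. AUEC24SG was derived noncompartmentally from actual sampling times, in subjects belonging to both the PK and PD populations.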

[4] = Safety: adverse events, examinations, laboratory tests; format: in vivo, human; details: n = 16 subjects per study drug group
How it was run: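 The safety population comprised every subject given ≥1 dose. Assessments throughout the study covered AEs, TEAEs (events after the first dose through study completion), serious TEAEs, physical examinations, vital signs, 12‑lead ECGs and clinical laboratory tests. Results were summarized descriptively.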

[5] = every 1 mg of methylprednisolone is equivalent to 5 mg of cortisol; cited from earlier work
[6] = oral 32 mg daily, plasma, day 1, mean (SD), n = 16
[7] = oral 32 mg daily, plasma, day 4, mean (SD), n = 14
[8] = plasma, day 1, mean (SD), n = 16

## C[C@H]1C[C@@H]2[C@H]([C@@H](O)C[C@@]3(C)[C@H]2CC[C@]3(O)C(=O)CO)[C@@]2(C)C=CC(=O)C=C12 [Methylprednisolone, methylprednisolone]
[1]; oral 32 mg daily, AUC0-24 on day 4 divided by AUC0-24 on day 1, mean
  RAUC0‐24 (accumulation ratio), total methylprednisolone: 0.9
[1]; oral 32 mg daily, after oral dosing
  time of mean peak plasma total methylprednisolone concentration (mean profile): around 2 hours
[1]; [6]
  AUC0‐inf, total methylprednisolone: n = 16 1030 (380) ng • h/mL
  AUC0‐last, total methylprednisolone: n = 16 1020 (381) ng • h/mL
  t½, total methylprednisolone: n = 16 2.2 (0.6) h
[1]; oral 32 mg daily, plasma, day 1, mean (SD), n = 16, listed as methylprednisolone
  t½, total methylprednisolone: 2.2 h
[1]; oral 32 mg daily, plasma, day 1, n = 16
  tmax, total methylprednisolone: n = 16 2.0 (2.0‐4.0) h
[1]; [7]
  AUC0‐last, total methylprednisolone: n = 14 919 (297) ng • h/mL
  t½, total methylprednisolone: n = 14 2.4 (0.7) h
[1]; oral 32 mg daily, plasma, day 4, mean (SD), n = 14, listed as methylprednisolone
  t½, total methylprednisolone: 2.4 h
[1]; oral 32 mg daily, plasma, day 4, n = 14
  tmax, total methylprednisolone: n = 14 2.0 (1.0‐4.0) h
[1]; oral methylprednisolone 32 mg daily, plasma, LC-MS/MS, day 4, mean (SD), n = 14
  Cmax, total methylprednisolone: n = 14 188.0 (40.0) ng/mL
[2]; after oral dosing
  time of mean peak plasma free methylprednisolone concentration (mean profile): 2 h
[2]; plasma, LC-MS/MS, day 4, mean (SD), n = 15
  Cmax, free methylprednisolone: n = 15 21.9 (5.4) ng/mL
[2]; [8]
  AUC0‐inf, free methylprednisolone: n = 16 106 (36) ng • h/mL
  AUC0‐last, free methylprednisolone: n = 16 104.0 (35.2) ng • h/mL
  t½, free methylprednisolone: n = 16 1.9 (0.5) h
[2]; plasma, day 1, mean (SD), n = 16, listed as methylprednisolone
  t½, free methylprednisolone: 1.9 h
[2]; plasma, day 1, n = 16
  tmax, free methylprednisolone: n = 16 2.0 (1.0‐4.0) h
[2]; plasma, day 4, mean (SD), n = 13
  t½, free methylprednisolone: n = 13 2.0 (0.5) h
[2]; plasma, day 4, mean (SD), n = 13, listed as methylprednisolone
  t½, free methylprednisolone: 2.0 h
[2]; plasma, day 4, mean (SD), n = 15
  AUC0‐last, free methylprednisolone: n = 15 89.5 (27.3) ng • h/mL
[2]; plasma, day 4, n = 15
  tmax, free methylprednisolone: n = 15 2.0 (1.0‐4.0) h
[3]; day 1, mean (SD 1770.0)
  plasma total AUEC24SG: 6480.0 ng·h/mL
[3]; day 4, mean (SD 136.0)
  plasma free AUEC24SG: 492.0 ng·h/mL
[3]; day 4, mean (SD 1330.0)
  plasma total AUEC24SG: 5440.0 ng·h/mL
[4]
  Any TESAE: 0 n (%)
  Subjects with any TEAE: 10 (62.5) n (%)
  TEAE: Contusion: 1 (6.3) n (%)
  TEAE: Dysuria: 0 n (%)
  TEAE: Headache: 2 (12.5) n (%)
  TEAE: Heart palpitations: 2 (12.5) n (%)
  TEAE: Injection site reaction: 0 n (%)
  TEAE: Insomnia: 0 n (%)
  TEAE: Somnolence: 0 n (%)
  TESAE: Pulmonary embolism: 0 n (%)
[4]; number of adverse events
  AEs: 17 n
[5]
  potency relative to cortisol (times more potent): 5 times

Reference: PMC9290342 (Clinical Pharmacology in Drug Development, 2021)
